# Source: ChEMBL document CHEMBL4680175, “Sulfonamide-based ring-fused analogues for CAN508 as novel carbonic anhydrase inhibitors endowed with antitumor activity: Design, synthesis, and in vitro biological evaluation” (Eur J Med Chem, 2020)
# pIC50, pKi: −log10 of the molar value. Activity calls are given as the source filed them. The calls are words filed in the database; no cut-off is given here.
# What was measured:
# NCI-H322M = assay: Antitumor activity against human NCI-H322M cells assessed as cell growth inhibition at 10 uM incubated for 48 hrs by sulforhodamine B assay; type: functional; settings: read-out: GI
# Procedure, shortened: (§1)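 NCI Drug Evaluation Branch protocol: primary single-dose screen at 10 μM across a 57-line human cancer panel. Drug exposure is 48 h. Cell growth and viability are read by sulforhodamine B assay. Data are given as a mean graph of percent growth of treated cells and reported as percentage growth inhibition (GI%).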
# SNB-75 = assay: Antitumor activity against human SNB-75 cells assessed as cell growth inhibition at 10 uM incubated for 48 hrs by sulforhodamine B assay; type: functional; settings: read-out: GI
# Procedure, shortened: (§2)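 NCI one-dose screen: 57-cell-line panel exposed at 10 μM for 48 h, Drug Evaluation Branch protocol. Growth and viability read by sulforhodamine B; data given as percent growth inhibition from the mean-graph of percent growth of treated cells.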
# HCT-116 = assay: Antitumor activity against human HCT116 cells assessed as cell growth inhibition at 10 uM incubated for 48 hrs by sulforhodamine B assay; type: functional; settings: read-out: GI; procedure, shortened: as §1
# SK-MEL-5 = assay: Antitumor activity against human SK-MEL-5 cells assessed as cell growth inhibition at 10 uM incubated for 48 hrs by sulforhodamine B assay; type: functional; settings: read-out: GI; procedure, shortened: as §1
# SR = assay: Antitumor activity against human SR cells assessed as cell growth inhibition at 10 uM incubated for 48 hrs by sulforhodamine B assay; type: functional; settings: read-out: GI; procedure, shortened: as §2
# Carbonic anhydrase 1 = Carbonic anhydrase 1 (Homo sapiens, UniProt P00915); assay: Inhibition of recombinant human carbonic anhydrase 1 preincubated with enzyme for 15 mins by phenol red dye based stopped flow CO2 hydrase assay
# Sequence of Carbonic anhydrase 1 (P00915 whole entry): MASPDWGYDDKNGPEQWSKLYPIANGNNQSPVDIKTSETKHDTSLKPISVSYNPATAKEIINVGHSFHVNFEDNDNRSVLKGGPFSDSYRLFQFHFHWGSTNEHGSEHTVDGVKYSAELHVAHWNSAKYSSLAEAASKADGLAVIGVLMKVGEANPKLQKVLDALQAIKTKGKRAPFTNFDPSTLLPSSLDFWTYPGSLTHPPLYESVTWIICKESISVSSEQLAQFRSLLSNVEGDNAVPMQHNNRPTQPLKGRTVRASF
# LOX IMVI = assay: Antitumor activity against human LOX IMVI cells assessed as cell growth inhibition at 10 uM incubated for 48 hrs by sulforhodamine B assay; type: functional; settings: read-out: GI; procedure, shortened: as §1
# MDA-MB-435 = assay: Antitumor activity against human MDA-MB-435 cells assessed as cell growth inhibition at 10 uM incubated for 48 hrs by sulforhodamine B assay; type: functional; settings: read-out: GI; procedure, shortened: as §1
# ACHN = assay: Antitumor activity against human ACHN cells assessed as cell growth inhibition at 10 uM incubated for 48 hrs by sulforhodamine B assay; type: functional; settings: read-out: GI; procedure, shortened: as §1
# RXF 393 = assay: Antitumor activity against human RXF 393 cells assessed as cell growth inhibition at 10 uM incubated for 48 hrs by sulforhodamine B assay; type: functional; settings: read-out: GI; procedure, shortened: as §1
# SF-268 = assay: Antitumor activity against human SF268 cells assessed as cell growth inhibition at 10 uM incubated for 48 hrs by sulforhodamine B assay; type: functional; settings: read-out: GI; procedure, shortened: as §1
# SK-OV-3 = assay: Antitumor activity against human SK-OV-3 cells assessed as cell growth inhibition at 10 uM incubated for 48 hrs by sulforhodamine B assay; type: functional; settings: read-out: GI; procedure, shortened: as §1
# SN12C = assay: Antitumor activity against human SN12C cells assessed as cell growth inhibition at 10 uM incubated for 48 hrs by sulforhodamine B assay; type: functional; settings: read-out: GI; procedure, shortened: as §1
# CAKI-1 = assay: Antitumor activity against human CAKI-1 cells assessed as cell growth inhibition at 10 uM incubated for 48 hrs by sulforhodamine B assay; type: functional; settings: read-out: GI; procedure, shortened: as §1
# U-251 = assay: Antitumor activity against human U251 cells assessed as cell growth inhibition at 10 uM incubated for 48 hrs by sulforhodamine B assay; type: functional; settings: read-out: GI; procedure, shortened: as §2
# Hs-578T = assay: Antitumor activity against human HS 578T cells assessed as cell growth inhibition at 10 uM incubated for 48 hrs by sulforhodamine B assay; type: functional; settings: read-out: GI; procedure, shortened: as §1
# HCT-15 = assay: Antitumor activity against human HCT15 cells assessed as cell growth inhibition at 10 uM incubated for 48 hrs by sulforhodamine B assay; type: functional; settings: read-out: GI; procedure, shortened: as §1
# OVCAR-3 = assay: Antitumor activity against human OVCAR-3 cells assessed as cell growth inhibition at 10 uM incubated for 48 hrs by sulforhodamine B assay; type: functional; settings: read-out: GI; procedure, shortened: as §1
# Carbonic anhydrase 2 = Carbonic anhydrase 2 (Homo sapiens, UniProt P00918); assay: Inhibition of recombinant human carbonic anhydrase 2 preincubated with enzyme for 15 mins by phenol red dye based stopped flow CO2 hydrase assay
# T47D = assay: Antitumor activity against human T-47D cells assessed as cell growth inhibition at 10 uM incubated for 48 hrs by sulforhodamine B assay; type: functional; settings: read-out: GI; procedure, shortened: as §2
# SF-539 = assay: Antitumor activity against human SF539 cells assessed as cell growth inhibition at 10 uM incubated for 48 hrs by sulforhodamine B assay; type: functional; settings: read-out: GI; procedure, shortened: as §1
# Carbonic anhydrase 12 = Carbonic anhydrase 12 (Homo sapiens, UniProt O43570); assay: Inhibition of recombinant human carbonic anhydrase 12 preincubated with enzyme for 15 mins by phenol red dye based stopped flow CO2 hydrase assay
# Sequence of Carbonic anhydrase 12 (O43570 whole entry): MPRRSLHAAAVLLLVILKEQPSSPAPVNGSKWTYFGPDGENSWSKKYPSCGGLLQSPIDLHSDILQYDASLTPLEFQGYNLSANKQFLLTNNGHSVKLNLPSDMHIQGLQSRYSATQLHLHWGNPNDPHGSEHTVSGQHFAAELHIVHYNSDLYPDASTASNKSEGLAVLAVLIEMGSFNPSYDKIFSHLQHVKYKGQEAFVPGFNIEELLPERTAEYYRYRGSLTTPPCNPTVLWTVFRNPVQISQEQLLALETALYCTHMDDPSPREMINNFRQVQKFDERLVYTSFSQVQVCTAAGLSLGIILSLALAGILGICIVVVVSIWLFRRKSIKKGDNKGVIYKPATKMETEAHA
# M14 = assay: Antitumor activity against human M14 cells assessed as cell growth inhibition at 10 uM incubated for 48 hrs by sulforhodamine B assay; type: functional; settings: read-out: GI; procedure, shortened: as §1
# Malme-3M = assay: Antitumor activity against human MALME-3M cells assessed as cell growth inhibition at 10 uM incubated for 48 hrs by sulforhodamine B assay; type: functional; settings: read-out: GI; procedure, shortened: as §1
# MDA-MB-231 = assay: Antitumor activity against human MDA-MB-231/ATCC cells assessed as cell growth inhibition at 10 uM incubated for 48 hrs by sulforhodamine B assay; type: functional; settings: read-out: GI; procedure, shortened: as §1
# A498 = assay: Antitumor activity against human A498 cells assessed as cell growth inhibition at 10 uM incubated for 48 hrs by sulforhodamine B assay; type: functional; settings: read-out: GI; procedure, shortened: as §1
# NCI-H460 = assay: Antitumor activity against human NCI-H460 cells assessed as cell growth inhibition at 10 uM incubated for 48 hrs by sulforhodamine B assay; type: functional; settings: read-out: GI; procedure, shortened: as §1
# UACC-62 = assay: Antitumor activity against human UACC-62 cells assessed as cell growth inhibition at 10 uM incubated for 48 hrs by sulforhodamine B assay; type: functional; settings: read-out: GI; procedure, shortened: as §2
# KM12 = assay: Antitumor activity against human KM12 cells assessed as cell growth inhibition at 10 uM incubated for 48 hrs by sulforhodamine B assay; type: functional; settings: read-out: GI; procedure, shortened: as §1
# NCI-H522 = assay: Antitumor activity against human NCI-H522 cells assessed as cell growth inhibition at 10 uM incubated for 48 hrs by sulforhodamine B assay; type: functional; settings: read-out: GI; procedure, shortened: as §1
# [1] = molecular target: Cyclin-dependent kinase 2/cyclin E1 (Homo sapiens, UniProt P24941); assay: Inhibition of CDK2/cyclin E (unknown origin) expressed in baculovirus infected Sf21 insect cells using histone H1 as substrate in presence of [gamma33P]ATP
# RPMI-8226 = assay: Antitumor activity against human RPMI8226 cells assessed as cell growth inhibition at 10 uM incubated for 48 hrs by sulforhodamine B assay; type: functional; settings: read-out: GI; procedure, shortened: as §1
# UO-31 = assay: Antitumor activity against human UO-31 cells assessed as cell growth inhibition at 10 uM incubated for 48 hrs by sulforhodamine B assay; type: functional; settings: read-out: GI; procedure, shortened: as §2
# IGROV-1 = assay: Antitumor activity against human IGROV1 cells assessed as cell growth inhibition at 10 uM incubated for 48 hrs by sulforhodamine B assay; type: functional; settings: read-out: GI; procedure, shortened: as §1
# CCRF-CEM = assay: Antitumor activity against human CCRF-CEM cells assessed as cell growth inhibition at 10 uM incubated for 48 hrs by sulforhodamine B assay; type: functional; settings: read-out: GI; procedure, shortened: as §1
# NCI/ADR-RES = assay: Antitumor activity against human NCI/ADR-RES cells assessed as cell growth inhibition at 10 uM incubated for 48 hrs by sulforhodamine B assay; type: functional, cell-based; procedure, shortened: as §1
# Carbonic anhydrase 9 = Carbonic anhydrase 9 (Homo sapiens, UniProt Q16790); assay: Inhibition of recombinant human carbonic anhydrase 9 preincubated with enzyme for 15 mins by phenol red dye based stopped flow CO2 hydrase assay
# HOP-92 = assay: Antitumor activity against human HOP92 cells assessed as cell growth inhibition at 10 uM incubated for 48 hrs by sulforhodamine B assay; type: functional; settings: read-out: GI; procedure, shortened: as §1
# DU-145 = assay: Antitumor activity against human DU-145 cells assessed as cell growth inhibition at 10 uM incubated for 48 hrs by sulforhodamine B assay; type: functional; settings: read-out: GI; procedure, shortened: as §1
# CDK9/cyclin T1 = CDK9/cyclin T1 (Homo sapiens, UniProt P50750); assay: Inhibition of human full-length N-terminal GST/His6-tagged CDK9 (1 to 372 residues)/His6-tagged Cyclin-T1 (1 to 726 residues) expressed in sf9 cells using (YSPTSPS)2KK peptide as substrate in presence of [gamma33P]ATP
# Sequence of CDK9/cyclin T1 (O60563 whole entry, the tested form may be a part): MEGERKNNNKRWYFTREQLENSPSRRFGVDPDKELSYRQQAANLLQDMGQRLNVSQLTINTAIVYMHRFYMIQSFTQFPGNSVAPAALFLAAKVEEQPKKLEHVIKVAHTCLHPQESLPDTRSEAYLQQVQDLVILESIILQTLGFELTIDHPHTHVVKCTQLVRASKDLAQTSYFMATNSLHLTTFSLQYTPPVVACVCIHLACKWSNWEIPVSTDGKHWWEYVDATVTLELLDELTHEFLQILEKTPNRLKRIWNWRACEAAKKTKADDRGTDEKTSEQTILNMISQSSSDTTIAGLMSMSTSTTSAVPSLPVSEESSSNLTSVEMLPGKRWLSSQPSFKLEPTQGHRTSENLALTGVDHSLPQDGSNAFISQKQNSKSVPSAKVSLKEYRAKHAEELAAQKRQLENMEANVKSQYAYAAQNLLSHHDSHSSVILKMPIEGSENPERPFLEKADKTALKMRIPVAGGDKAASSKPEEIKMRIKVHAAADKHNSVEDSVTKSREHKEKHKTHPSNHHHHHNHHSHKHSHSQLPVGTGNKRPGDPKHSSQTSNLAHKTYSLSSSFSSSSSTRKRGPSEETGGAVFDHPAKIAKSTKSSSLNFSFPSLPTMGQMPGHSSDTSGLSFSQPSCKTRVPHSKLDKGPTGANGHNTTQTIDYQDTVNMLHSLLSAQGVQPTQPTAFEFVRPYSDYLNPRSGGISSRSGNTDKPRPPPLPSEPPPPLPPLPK
# Sequence of CDK9/cyclin T1 (P50750 whole entry, the tested form may be a part): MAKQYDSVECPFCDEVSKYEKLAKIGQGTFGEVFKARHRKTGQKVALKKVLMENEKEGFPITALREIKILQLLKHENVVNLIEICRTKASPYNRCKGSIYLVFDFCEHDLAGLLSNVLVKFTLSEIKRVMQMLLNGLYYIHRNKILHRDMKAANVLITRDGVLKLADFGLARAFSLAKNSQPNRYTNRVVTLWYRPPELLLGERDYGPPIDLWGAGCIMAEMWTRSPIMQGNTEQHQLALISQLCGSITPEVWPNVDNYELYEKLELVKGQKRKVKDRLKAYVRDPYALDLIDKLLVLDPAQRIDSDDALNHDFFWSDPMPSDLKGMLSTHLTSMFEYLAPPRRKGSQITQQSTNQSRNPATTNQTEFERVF
# 786-0 = assay: Antitumor activity against human 786-0 cells assessed as cell growth inhibition at 10 uM incubated for 48 hrs by sulforhodamine B assay; type: functional; settings: read-out: GI; procedure, shortened: as §1
# OVCAR-8 = assay: Antitumor activity against human OVCAR-8 cells assessed as cell growth inhibition at 10 uM incubated for 48 hrs by sulforhodamine B assay; type: functional; settings: read-out: GI; procedure, shortened: as §1
# SK-MEL-2 = assay: Antitumor activity against human SK-MEL-2 cells assessed as cell growth inhibition at 10 uM incubated for 48 hrs by sulforhodamine B assay; type: functional; settings: read-out: GI; procedure, shortened: as §1
# BT-549 = assay: Antitumor activity against human BT-549 cells assessed as cell growth inhibition at 10 uM incubated for 48 hrs by sulforhodamine B assay; type: functional; settings: read-out: GI; procedure, shortened: as §1
# SW-620 = assay: Antitumor activity against human SW620 cells assessed as cell growth inhibition at 10 uM incubated for 48 hrs by sulforhodamine B assay; type: functional; settings: read-out: GI; procedure, shortened: as §2
structure (smiles),measurement,setting,value
Nc1nn2cc(-c3ccc(F)cc3)[nH]c2c1/N=N/c1ccc(S(N)(=O)=O)cc1,inhibition of growth at 10 µM,NCI-H322M,58%
same,inhibition of growth at 10 µM,SNB-75,44%
same,inhibition of growth at 10 µM,HCT-116,37%
same,inhibition of growth at 10 µM,SK-MEL-5,23%
same,inhibition of growth at 10 µM,SR,33%
same,pKi,Carbonic anhydrase 1,6.11
same,inhibition of growth at 10 µM,LOX IMVI,36%
same,inhibition of growth at 10 µM,MDA-MB-435,22%
same,inhibition of growth at 10 µM,ACHN,48%
same,inhibition of growth at 10 µM,RXF 393,40%
same,inhibition of growth at 10 µM,SF-268,23%
same,inhibition of growth at 10 µM,SK-OV-3,26%
same,inhibition of growth at 10 µM,SN12C,31%
same,inhibition of growth at 10 µM,CAKI-1,53%
same,inhibition of growth at 10 µM,U-251,24%
same,inhibition of growth at 10 µM,Hs-578T,33%
same,inhibition of growth at 10 µM,HCT-15,40%
same,inhibition of growth at 10 µM,OVCAR-3,21%
same,pKi,Carbonic anhydrase 2,7.47
same,inhibition of growth at 10 µM,T47D,22%
same,inhibition of growth at 10 µM,SF-539,27%
same,pKi,Carbonic anhydrase 12,7.73
same,inhibition of growth at 10 µM,M14,35%
same,inhibition of growth at 10 µM,Malme-3M,42%
same,inhibition of growth at 10 µM,MDA-MB-231,25%
same,inhibition of growth at 10 µM,A498,60%
same,inhibition of growth at 10 µM,NCI-H460,41%
same,inhibition of growth at 10 µM,UACC-62,29%
same,inhibition of growth at 10 µM,KM12,27%
same,inhibition of growth at 10 µM,NCI-H522,45%
same,pIC50,[1],< 4.90
same,inhibition of growth at 10 µM,RPMI-8226,27%
same,inhibition of growth at 10 µM,UO-31,42%
same,inhibition of growth at 10 µM,IGROV-1,38%
same,inhibition of growth at 10 µM,CCRF-CEM,33%
same,Activity,NCI/ADR-RES,inactive
same,pKi,Carbonic anhydrase 9,7.55
same,inhibition of growth at 10 µM,HOP-92,25%
same,inhibition of growth at 10 µM,DU-145,30%
same,pIC50,CDK9/cyclin T1,< 4.90
same,inhibition of growth at 10 µM,786-0,32%
same,inhibition of growth at 10 µM,OVCAR-8,21%
same,inhibition of growth at 10 µM,SK-MEL-2,30%
same,inhibition of growth at 10 µM,BT-549,26%
same,inhibition of growth at 10 µM,SW-620,23%
